Experiments:
Assay type in all cases: functional
NCI-H23 = assay: Cytotoxicity against human NCI-H23 cells
Method in brief: (§1)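 Tested in a 60-cell-line human tumor panel screen; the read-out is growth inhibition, reported as GI50 for each cell line.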

SF-539 = assay: Cytotoxicity against human SF539 cells; method in brief: as §1
[1] = Cytotoxicity against human HCT15 cells; method in brief: as §1
CAKI-1 = assay: Cytotoxicity against human Caki1 cells; method in brief: as §1
MCF7 = assay: Cytotoxicity against human MCF7 cells; method in brief: as §1
[2] = Cytotoxicity against human NCI-ADR-RES cells; method in brief: as §1
A498 = assay: Cytotoxicity against human A498 cells; method in brief: as §1
T47D = assay: Cytotoxicity against human T47D cells
Method in brief: (§2)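 Cell line run as part of the 60-cell-line screening panel; growth inhibition was reported as a GI50 for each line.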

HCT-116 = assay: Cytotoxicity against human HCT116 cells; method in brief: as §1
[3] = Cytotoxicity against human OVCAR4 cells; method in brief: as §1
HCC 2998 = assay: Cytotoxicity against human HCC2998 cells; method in brief: as §1
DU-145 = assay: Cytotoxicity against human DU145 cells; method in brief: as §1
[4] = Cytotoxicity against human OVCAR3 cells; method in brief: as §1
786-0 = assay: Cytotoxicity against human 786-0 cells; method in brief: as §1
A549 = assay: Cytotoxicity against human A549 cells; method in brief: as §1
LOX IMVI = assay: Cytotoxicity against human LOXIMVI cells; method in brief: as §1
M14 = assay: Cytotoxicity against human M14 cells; method in brief: as §1
HL-60(TB) = assay: Cytotoxicity against human HL-60(TB) cells
Method in brief: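 Tested within the NCI 60-cell-line screen, with GI50 as the read-out. Values are the average of two independent experiments. The lowest concentration tested was 10 nM.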

SF-268 = assay: Cytotoxicity against human SF268 cells; method in brief: as §1
HT-29 = assay: Cytotoxicity against human HT-29 cells; method in brief: as §1
MDA-MB-435 = assay: Cytotoxicity against human MDA-MB-435 cells; method in brief: as §1
TK-10 = assay: Cytotoxicity against human TK10 cells; method in brief: as §2
RXF 393 = assay: Cytotoxicity against human RXF393 cells; method in brief: as §1
MOLT-4 = assay: Cytotoxicity against human MOLT4 cells; method in brief: as §1
IGROV-1 = assay: Cytotoxicity against human IGROV1 cells; method in brief: as §1
SF-295 = assay: Cytotoxicity against human SF295 cells; method in brief: as §1
SN12C = assay: Cytotoxicity against human SN12C cells; method in brief: as §1
MDA-MB-231 = assay: Cytotoxicity against human MDA-MB-231 cells; method in brief: as §1
[5] = Cytotoxicity against human EKVX cells; method in brief: as §1
NCI-H460 = assay: Cytotoxicity against human NCI-H460 cells; method in brief: as §1
BT-549 = assay: Cytotoxicity against human BT549 cells; method in brief: as §1
ACHN = assay: Cytotoxicity against human ACHN cells; method in brief: as §1
[6] = Cytotoxicity against human UO31 cells; method in brief: as §2
SK-OV-3 = assay: Cytotoxicity against human SKOV3 cells; method in brief: as §1
KM12 = assay: Cytotoxicity against human KM12 cells; method in brief: as §1
[7] = Cytotoxicity against human OVCAR8 cells; method in brief: as §1
[8] = Cytotoxicity against human OVCAR5 cells; method in brief: as §1
NCI-H226 = assay: Cytotoxicity against human NCI-H226 cells; method in brief: as §1
K562 = assay: Cytotoxicity against human K562 cells; method in brief: as §1
SNB-75 = assay: Cytotoxicity against human SNB75 cells; method in brief: as §2
U-251 = assay: Cytotoxicity against human U251 cells; method in brief: as §2
SK-MEL-2 = assay: Cytotoxicity against human SK-MEL-2 cells; method in brief: as §1
[9] = Cytotoxicity against human UACC257 cells; method in brief: as §2
[10] = read-out: pLC50 (the source's name) (converted)

**Q.** Which results are given for `COc1cc(/C=C/c2cc(OC)c3c(C/C=C(\C)CCC=C(C)C)c[nH]c3c2)cc2c1O[C@]1(C)CC[C@@H](O)C(C)(C)[C@H]1C2`?
**A.** GI50 (NCI-H23): 2.34 µM; CC50 (NCI-H23; [10]): 66.1 µM; TGI (NCI-H23; read-out: pTGI (converted)): 16.6 µM; GI50 (SF-539): 0.148 µM; CC50 (SF-539; [10]): 5.37 µM; TGI (SF-539; read-out: pTGI (converted)): 0.871 µM; GI50 ([1]; HCT-15): 1.82 µM; CC50 ([1]; HCT-15, read-out: pLC50 (the source's name) (converted)): 66.1 µM; TGI ([1]; HCT-15, read-out: pTGI (converted)): 11.5 µM; GI50 (CAKI-1): 0.603 µM; LC50 (CAKI-1): > 100 µM; TGI (CAKI-1; read-out: pTGI (converted)): 3.89 µM; GI50 (MCF7): 1.02 µM; LC50 (MCF7): 12.6 µM; TGI (MCF7; read-out: pTGI (converted)): 3.39 µM; GI50 [2]: 14.8 µM; CC50 [2, 10]: > 100 µM; TGI ([2]; read-out: pTGI (converted)): > 100 µM; GI50 (A498): 1.02 µM; CC50 (A498; [10]): 16.6 µM; TGI (A498; read-out: pTGI (converted)): 3.72 µM; GI50 (T47D): 7.24 µM; CC50 (T47D; [10]): > 100 µM; TGI (T47D; read-out: pTGI (converted)): 34.7 µM; GI50 (HCT-116): 0.933 µM; CC50 (HCT-116; [10]): 43.7 µM; TGI (HCT-116; read-out: pTGI (converted)): 12.9 µM; GI50 ([3]; OVCAR-4): 2.57 µM; CC50 ([3]; OVCAR-4, read-out: pLC50 (the source's name) (converted)): > 100 µM; TGI ([3]; OVCAR-4, read-out: pTGI (converted)): 70.8 µM; GI50 (HCC 2998): 11.5 µM; CC50 (HCC 2998; [10]): 57.5 µM; TGI (HCC 2998; read-out: pTGI (converted)): 25.7 µM; GI50 (DU-145): 3.8 µM; LC50 (50% lethal concentration) (DU-145): 45.7 µM; TGI (DU-145; read-out: pTGI (converted)): 19.1 µM; GI50 ([4]; OVCAR-3): 5.5 µM; CC50 ([4]; OVCAR-3, read-out: pLC50 (the source's name) (converted)): 47.9 µM; TGI ([4]; OVCAR-3, read-out: pTGI (converted)): 20 µM; GI50 (786-0): 0.195 µM; LC50 (concentration killing 50% of cells) (786-0): 56.2 µM; TGI (786-0; read-out: pTGI (converted)): 1.86 µM; GI50 (A549): 1.66 µM; CC50 (A549; [10]): > 100 µM; TGI (A549; read-out: pTGI (converted)): 36.3 µM; GI50 (LOX IMVI): 1 µM; CC50 (LOX IMVI; [10]): 7.59 µM; TGI (LOX IMVI; read-out: pTGI (converted)): 2.75 µM; GI50 (M14): 1.17 µM; CC50 (M14; [10]): 8.51 µM; TGI (M14; read-out: pTGI (converted)): 3.16 µM; GI50 (HL-60(TB)): 0.363 µM; CC50 (HL-60(TB); [10]): > 100 µM; TGI (HL-60(TB); read-out: pTGI (converted)): 10.5 µM; GI50 (SF-268): 1.41 µM; CC50 (SF-268; [10]): 52.5 µM; TGI (SF-268; read-out: pTGI (converted)): 15.8 µM; GI50 (HT-29): 0.447 µM; CC50 (HT-29; [10]): > 100 µM; TGI (HT-29; read-out: pTGI (converted)): 2.75 µM; GI50 (MDA-MB-435): 1.62 µM; CC50 (MDA-MB-435; [10]): > 100 µM; TGI (MDA-MB-435; read-out: pTGI (converted)): 17.4 µM; GI50 (TK-10): 4.27 µM; LC50 (TK-10): > 100 µM; TGI (TK-10; read-out: pTGI (converted)): 46.8 µM; GI50 (RXF 393): 0.055 µM; LC50 (RXF 393): 1 µM; TGI (RXF 393; read-out: pTGI (converted)): 0.251 µM; GI50 (MOLT-4): 0.251 µM; CC50 (MOLT-4; [10]): > 100 µM; TGI (MOLT-4; read-out: pTGI (converted)): 0.851 µM; GI50 (IGROV-1): 3.8 µM; CC50 (IGROV-1; [10]): 91.2 µM; TGI (IGROV-1; read-out: pTGI (converted)): 24 µM; GI50 (SF-295; read-out: GI50): 0.2 µM; GI50 (SF-295; read-out: pGI50 (converted)): 0.204 µM; TGI (SF-295; read-out: pTGI (converted)): 0.575 µM; GI50 (SN12C): 6.76 µM; LC50 (SN12C): 63.1 µM; TGI (SN12C; read-out: pTGI (converted)): 23.4 µM; GI50 (MDA-MB-231): 1.41 µM; LC50 (MDA-MB-231): 66.1 µM; TGI (MDA-MB-231; read-out: pTGI (converted)): 12.9 µM; GI50 [5]: 1.82 µM; CC50 [5, 10]: > 100 µM; TGI ([5]; read-out: pTGI (converted)): > 100 µM; GI50 (NCI-H460): 1.17 µM; CC50 (NCI-H460; [10]): 43.7 µM; TGI (NCI-H460; read-out: pTGI (converted)): 9.12 µM; GI50 (BT-549): 0.589 µM; CC50 (BT-549; [10]): 64.6 µM; TGI (BT-549; read-out: pTGI (converted)): 17.8 µM; GI50 (ACHN): 0.661 µM; LC50 (concentration killing 50% of cells) (ACHN): 85.1 µM; TGI (ACHN; read-out: pTGI (converted)): 16.2 µM; GI50 ([6]; UO-31): 0.631 µM; LC50 ([6]; UO-31): > 100 µM; TGI ([6]; UO-31, read-out: pTGI (converted)): 14.1 µM; GI50 (SK-OV-3): 1.23 µM; LC50 (SK-OV-3): > 100 µM; TGI (SK-OV-3; read-out: pTGI (converted)): 13.8 µM; GI50 (KM12): 0.562 µM; CC50 (KM12; [10]): 5.13 µM; TGI (KM12; read-out: pTGI (converted)): 1.95 µM; GI50 ([7]; OVCAR-8): 12.6 µM; CC50 ([7]; OVCAR-8, read-out: pLC50 (the source's name) (converted)): > 100 µM; TGI ([7]; OVCAR-8, read-out: pTGI (converted)): 36.3 µM; GI50 ([8]; OVCAR-5): 1.02 µM; CC50 ([8]; OVCAR-5, read-out: pLC50 (the source's name) (converted)): 49 µM; TGI ([8]; OVCAR-5, read-out: pTGI (converted)): 14.5 µM; GI50 (NCI-H226): 8.32 µM; CC50 (NCI-H226; [10]): 61.7 µM; TGI (NCI-H226; read-out: pTGI (converted)): 24.5 µM; GI50 (K562): 0.427 µM; CC50 (K562; [10]): > 100 µM; TGI (K562; read-out: pTGI (converted)): 3.89 µM; GI50 (SNB-75): 0.145 µM; CC50 (SNB-75; [10]): 40.7 µM; TGI (SNB-75; read-out: pTGI (converted)): 0.692 µM; GI50 (U-251): 0.759 µM; CC50 (U-251; [10]): 39.8 µM; TGI (U-251; read-out: pTGI (converted)): 12.9 µM; GI50 (SK-MEL-2): 1 µM; CC50 (SK-MEL-2; [10]): 63.1 µM; TGI (SK-MEL-2; read-out: pTGI (converted)): 9.77 µM; GI50 ([9]; UACC-257): 5.75 µM; CC50 ([9]; UACC-257, read-out: pLC50 (the source's name) (converted)): 81.3 µM; TGI ([9]; UACC-257, read-out: pTGI (converted)): 25.7 µM
